Measured values from ChEMBL document CHEMBL3779771, “Chiral Dihydrobenzofuran Acids Show Potent Retinoid X Receptor-Nuclear Receptor Related 1 Protein Dimer Activation” (J Med Chem, 2016).
Calls of active or inactive are those of the source. The calls are words filed in the database; no cut-off is given here.

Legend:
[1] = biological target: T1, Retinoic acid receptor RXR-alpha (Homo sapiens, UniProt P19793); assay: (§1) Agonist activity at histidine-tagged ligand binding domain of human RXRalpha expressed in Escherichia coli BL21 (DE3) by luciferase reporter gene assay
T1 sequence (P19793 whole entry): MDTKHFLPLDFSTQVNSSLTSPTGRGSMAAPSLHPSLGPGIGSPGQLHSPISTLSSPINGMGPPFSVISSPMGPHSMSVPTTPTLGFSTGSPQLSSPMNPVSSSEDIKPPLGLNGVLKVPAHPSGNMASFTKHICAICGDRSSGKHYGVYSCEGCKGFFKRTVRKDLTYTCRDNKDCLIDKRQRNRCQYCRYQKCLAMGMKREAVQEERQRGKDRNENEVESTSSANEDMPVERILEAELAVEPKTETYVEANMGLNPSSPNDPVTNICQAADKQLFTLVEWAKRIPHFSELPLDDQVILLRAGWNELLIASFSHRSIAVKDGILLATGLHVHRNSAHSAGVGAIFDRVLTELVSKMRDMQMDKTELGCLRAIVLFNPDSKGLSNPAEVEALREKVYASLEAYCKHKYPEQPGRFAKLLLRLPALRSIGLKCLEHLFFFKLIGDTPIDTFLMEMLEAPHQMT

[2] = biological target: T2, Estrogen receptor (Homo sapiens) (UniProt P03372); assay: Activation of estrogen receptor (unknown origin)
T2 sequence (whole entry): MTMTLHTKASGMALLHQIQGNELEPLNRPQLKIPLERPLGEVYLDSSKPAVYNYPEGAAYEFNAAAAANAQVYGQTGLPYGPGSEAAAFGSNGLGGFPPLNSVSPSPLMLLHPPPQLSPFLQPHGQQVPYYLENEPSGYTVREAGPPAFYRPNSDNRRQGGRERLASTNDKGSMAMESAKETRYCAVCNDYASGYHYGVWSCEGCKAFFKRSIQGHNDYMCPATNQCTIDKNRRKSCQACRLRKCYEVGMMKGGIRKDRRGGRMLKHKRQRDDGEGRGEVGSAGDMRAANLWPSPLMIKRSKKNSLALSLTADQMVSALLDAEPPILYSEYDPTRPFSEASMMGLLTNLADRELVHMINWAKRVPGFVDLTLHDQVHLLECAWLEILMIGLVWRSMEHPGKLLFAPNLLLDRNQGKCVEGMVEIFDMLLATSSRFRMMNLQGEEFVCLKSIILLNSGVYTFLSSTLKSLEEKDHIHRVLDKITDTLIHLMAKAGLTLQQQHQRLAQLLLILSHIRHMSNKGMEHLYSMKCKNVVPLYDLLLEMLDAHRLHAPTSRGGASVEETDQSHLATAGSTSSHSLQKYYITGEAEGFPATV

[3] = biological target: Retinoic acid receptor (Homo sapiens) (UniProt P13631+P10826+P10276); assay: Activation of RAR (unknown origin); assay type: protein assay
[4] = biological target: T3, Retinoic acid receptor RXR-alpha (Homo sapiens) (UniProt P19793); assay: Agonist activity at histidine-tagged ligand binding domain of human RXRalpha expressed in Escherichia coli BL21 (DE3) by luciferase reporter gene assay relative to bexarotene
T3 sequence (whole entry): T1 sequence (P19793 whole entry)

[5] = biological target: T3, Retinoic acid receptor RXR-alpha (Homo sapiens); assay: as §1
[6] = biological target: T3, Retinoic acid receptor RXR-alpha (Homo sapiens); assay: Agonist activity at Renilla luciferase/GFP2-tagged RXRalpha homodimer (unknown origin) expressed in HEK293T cells by BRET2 assay relative to bexarotene; assay type: cell-based; settings: HEK-293T
Procedure, shortened: (§2)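 BRET2 assay with RXR and Nurr1 receptors tagged with GFP and Renilla luciferase, run in whole cells. Potency is given as pEC50, the negative log of molar EC50. Agonist efficacy is expressed relative to bexarotene, set at 100%. Values are mean ± SD of at least three independent experiments.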

[7] = biological target: T4, Nuclear receptor subfamily 4 group A member 2/Retinoic acid receptor RXR-alpha (Homo sapiens, UniProt P19793+P43354); assay: Agonist activity at Renilla luciferase/GFP2-tagged RXRalpha/Nurr1 (unknown origin) expressed in HEK293T cells by BRET2 assay relative to bexarotene; assay type: cell-based; settings: HEK-293T; procedure, shortened: as §2
[8] = biological target: T4, Nuclear receptor subfamily 4 group A member 2/Retinoic acid receptor RXR-alpha; assay: Agonist activity at Renilla luciferase/GFP2-tagged RXRalpha/Nurr1 (unknown origin) expressed in HEK293T cells by BRET2 assay; assay type: cell-based, HEK-293T
[9] = biological target: T1, Retinoic acid receptor RXR-alpha; assay: Agonist activity at Renilla luciferase/GFP2-tagged RXRalpha homodimer (unknown origin) expressed in HEK293T cells by BRET2 assay; assay type: cell-based, HEK-293T
Homo sapiens = organism: Homo sapiens; assay: Selectivity ratio of EC50 for Renilla luciferase/GFP2-tagged RXRalpha homodimer (unknown origin) to EC50 for Renilla luciferase/GFP2-tagged RXRalpha/Nurr1 (unknown origin)

T4 sequence (P43354 whole entry, one chain of several): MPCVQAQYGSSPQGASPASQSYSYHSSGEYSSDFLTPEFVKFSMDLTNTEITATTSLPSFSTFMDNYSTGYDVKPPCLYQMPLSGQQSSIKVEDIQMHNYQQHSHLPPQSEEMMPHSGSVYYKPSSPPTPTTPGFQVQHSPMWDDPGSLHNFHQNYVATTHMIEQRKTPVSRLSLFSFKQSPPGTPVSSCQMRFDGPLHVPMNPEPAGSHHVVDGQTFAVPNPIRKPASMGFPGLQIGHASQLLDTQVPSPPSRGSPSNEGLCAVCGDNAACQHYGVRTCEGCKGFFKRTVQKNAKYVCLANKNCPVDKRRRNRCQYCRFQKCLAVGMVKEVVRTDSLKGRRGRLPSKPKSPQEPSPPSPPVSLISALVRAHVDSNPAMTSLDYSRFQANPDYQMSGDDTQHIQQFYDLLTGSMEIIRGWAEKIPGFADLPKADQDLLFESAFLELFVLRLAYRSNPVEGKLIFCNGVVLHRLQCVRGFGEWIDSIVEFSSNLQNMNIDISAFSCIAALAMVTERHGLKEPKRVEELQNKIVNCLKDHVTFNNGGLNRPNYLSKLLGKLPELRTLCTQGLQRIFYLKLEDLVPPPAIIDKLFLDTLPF
Sequence of Retinoic acid receptor (Homo sapiens) (P10276 whole entry, looked up, the tested form may be a part): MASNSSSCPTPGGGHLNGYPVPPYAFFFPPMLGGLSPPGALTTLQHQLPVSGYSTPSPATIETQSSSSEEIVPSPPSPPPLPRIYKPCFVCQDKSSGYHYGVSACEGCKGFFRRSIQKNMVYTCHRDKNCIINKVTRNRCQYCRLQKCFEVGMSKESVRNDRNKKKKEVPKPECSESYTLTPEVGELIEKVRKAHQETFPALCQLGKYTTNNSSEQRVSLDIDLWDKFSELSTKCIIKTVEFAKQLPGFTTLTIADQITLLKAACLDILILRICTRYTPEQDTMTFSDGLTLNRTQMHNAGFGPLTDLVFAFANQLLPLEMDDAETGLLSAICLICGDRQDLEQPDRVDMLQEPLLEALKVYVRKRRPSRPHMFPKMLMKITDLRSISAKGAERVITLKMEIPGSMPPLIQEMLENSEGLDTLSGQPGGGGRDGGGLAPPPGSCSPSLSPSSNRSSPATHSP
Sequence of Retinoic acid receptor (Homo sapiens) (P10826 whole entry, looked up, the tested form may be a part): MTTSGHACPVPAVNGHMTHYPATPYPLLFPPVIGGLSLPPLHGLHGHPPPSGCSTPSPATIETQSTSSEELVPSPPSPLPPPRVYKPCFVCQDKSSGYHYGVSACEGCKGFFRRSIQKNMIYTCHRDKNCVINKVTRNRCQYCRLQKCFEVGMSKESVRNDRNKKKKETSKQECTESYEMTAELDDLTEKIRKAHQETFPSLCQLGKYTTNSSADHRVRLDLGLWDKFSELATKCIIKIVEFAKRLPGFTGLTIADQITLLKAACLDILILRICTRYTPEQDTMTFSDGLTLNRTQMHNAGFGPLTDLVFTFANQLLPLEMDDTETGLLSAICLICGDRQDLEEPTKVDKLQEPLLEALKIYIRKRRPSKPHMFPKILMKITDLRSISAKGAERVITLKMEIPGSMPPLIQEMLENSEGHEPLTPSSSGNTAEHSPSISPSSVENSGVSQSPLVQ
Sequence of Retinoic acid receptor (Homo sapiens) (P13631 whole entry, looked up, the tested form may be a part): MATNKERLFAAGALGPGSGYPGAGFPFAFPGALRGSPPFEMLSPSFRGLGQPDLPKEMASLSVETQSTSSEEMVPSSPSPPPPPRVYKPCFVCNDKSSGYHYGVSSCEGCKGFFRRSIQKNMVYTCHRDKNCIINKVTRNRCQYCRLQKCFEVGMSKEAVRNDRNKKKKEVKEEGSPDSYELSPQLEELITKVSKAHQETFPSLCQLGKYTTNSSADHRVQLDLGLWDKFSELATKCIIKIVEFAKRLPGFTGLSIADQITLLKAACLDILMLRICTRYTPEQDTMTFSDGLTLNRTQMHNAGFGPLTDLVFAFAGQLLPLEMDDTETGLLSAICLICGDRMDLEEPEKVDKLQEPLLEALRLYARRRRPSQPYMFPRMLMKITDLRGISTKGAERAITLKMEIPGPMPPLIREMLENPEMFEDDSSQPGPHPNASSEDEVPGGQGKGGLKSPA

Row | SMILES | EC50 [1] [nM] | Activity [2] | Activity [3] | Efficacy [4] [%] | pEC50 [5] | Efficacy [6] | Efficacy [7] [%] | EC50 [8] [nM] | EC50 [9] [nM] | Ratio EC50 (Homo sapiens)
1 | CC1(C)CCC(C)(C)c2cc3c(cc21)OC1CCCCC31c1ccc(C(=O)O)c(F)c1 (racemic) | 50.1 | inactive | inactive | 88 |  |  |  |  |  | 
2 | CC1(C)CCC(C)(C)c2cc3c(cc21)OC1CCCCC31c1ccc(O)cc1 (racemic) |  |  |  |  | inactive |  |  |  |  | 
3 | CC1(C)CCC(C)(C)c2cc3c(cc21)O[C@H]1CCC[C@@]31c1ccc(C(=O)O)cc1 | 1000 |  |  | 59 |  | inactive | 49 | 501 |  | 
4 | CC1(C)CCC(C)(C)c2cc3c(cc21)OC1CCCC31c1ccc(C(=O)O)cc1 (racemic) | 25.1 | inactive | inactive | 65 |  |  |  |  |  | 
5 | CC1(C)CCC(C)(C)c2cc3c(cc21)O[C@@H]1CCC[C@]31c1ccc(C(=O)O)cc1 | 6.31 |  |  | 119 |  | 85% | 111 | 12.6 | 25.1 | 3

Results, then the compound that gave them:

Row | EC50 [1] [nM] | Activity [2] | Activity [3] | Efficacy [4] [%] | pEC50 [5] | Efficacy [6] | Efficacy [7] [%] | EC50 [8] [nM] | EC50 [9] [nM] | Ratio EC50 (Homo sapiens) | SMILES
6 |  |  |  |  | inactive |  |  |  |  |  | CC1(C)CCC(C)(C)c2cc3c(cc21)O[C@H]1CCCCC[C@]31c1ccc(C(=O)O)cc1 (racemic)
7 | 20 |  |  | 94 |  | 80% | 96 | 12.6 | 15.8 |  | CC1(C)CCC(C)(C)c2cc3c(cc21)O[C@@H]1CCCC[C@]31c1ccc(C(=O)O)cc1
8 | 50.1 | inactive | inactive | 96 |  |  |  |  |  |  | CC1(C)CCC(C)(C)c2cc3c(cc21)OC1CCCCC31c1ccc(C(=O)O)cc1 (racemic)
9 |  |  |  |  | inactive | inactive | 92 | > 3160 |  |  | CC1(C)CCC(C)(C)c2cc3c(cc21)O[C@H]1CCCC[C@@]31c1ccc(C(=O)O)cc1
10 | 126 | inactive | inactive | 47 |  |  |  |  |  |  | CC1(C)CCC(C)(C)c2cc3c(cc21)O[C@H]1CCCCC[C@@]31c1ccc(C(=O)O)cc1 (racemic)
